Reference: ChEMBL document CHEMBL4765302, “Design, synthesis and biological evaluation of novel histone deacetylase1/2 (HDAC1/2) and cyclin-dependent Kinase2 (CDK2) dual inhibitors against malignant cancer” (Eur J Med Chem, 2020)

Tests used:
HCT-116 [1] = assay: Antiproliferative activity against human HCT-116 cells assessed as reduction in cell growth at 2 uM incubated for 72 hrs by CCK-8 assay relative to control; format: functional
HCT-116 [2] = assay: Antiproliferative activity against human HCT-116 cells assessed as reduction in cell growth at 8 uM incubated for 72 hrs by CCK-8 assay relative to control; format: functional
HepG2 [3] = assay: Antiproliferative activity against human HepG2 cells assessed as reduction in cell growth at 2 uM incubated for 72 hrs by CCK-8 assay relative to control; format: functional
HepG2 [4] = assay: Antiproliferative activity against human HepG2 cells assessed as reduction in cell growth at 8 uM incubated for 72 hrs by CCK-8 assay relative to control; format: functional
NCI-H460 [5] = assay: Antiproliferative activity against human H460 cells assessed as reduction in cell growth at 2 uM incubated for 72 hrs by CCK-8 assay relative to control; format: functional
NCI-H460 [6] = assay: Antiproliferative activity against human H460 cells assessed as reduction in cell growth at 8 uM incubated for 72 hrs by CCK-8 assay relative to control; format: functional
Histone deacetylase 1 = Histone deacetylase 1 (Homo sapiens, UniProt Q13547); assay: Inhibition of recombinant human HDAC1 at 10 uM using SIRT1 as substrate incubated for 10 mins followed by substrate addition and measured after 30 mins by fluorescence based assay relative to control; conditions: time 40.0 min
Summary of the method: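 Enzyme inhibition of HDAC1 measured at a single concentration of 10 µM, tested alongside the cell-growth screen.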

Sequence of Histone deacetylase 1 (Q13547 whole entry): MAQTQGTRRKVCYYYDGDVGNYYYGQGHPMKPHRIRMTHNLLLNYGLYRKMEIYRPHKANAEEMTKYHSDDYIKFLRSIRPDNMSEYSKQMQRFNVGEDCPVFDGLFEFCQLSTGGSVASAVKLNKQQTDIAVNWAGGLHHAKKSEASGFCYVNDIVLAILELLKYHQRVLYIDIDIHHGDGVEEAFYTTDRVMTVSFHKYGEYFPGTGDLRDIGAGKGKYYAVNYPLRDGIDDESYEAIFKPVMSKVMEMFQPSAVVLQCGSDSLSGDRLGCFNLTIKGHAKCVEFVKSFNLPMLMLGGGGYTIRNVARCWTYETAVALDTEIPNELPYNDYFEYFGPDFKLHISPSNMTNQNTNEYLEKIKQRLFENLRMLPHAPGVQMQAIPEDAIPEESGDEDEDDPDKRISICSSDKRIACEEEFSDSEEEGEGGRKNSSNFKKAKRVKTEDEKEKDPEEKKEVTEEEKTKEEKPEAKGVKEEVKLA

Structure (SMILES)	inhibition at 2 µM (HCT-116 [1])	inhibition at 8 µM (HCT-116 [2])	inhibition at 2 µM (HepG2 [3])	inhibition at 8 µM (HepG2 [4])	inhibition at 2 µM (NCI-H460 [5])	inhibition at 8 µM (NCI-H460 [6])	inhibition (Histone deacetylase 1)
CCCCn1cnc2c(NCc3ccc(C(=O)Nc4ccccc4N)cc3)nc(Cl)nc21	4.89%	40.9%	6.8%	19.6%	19.7%	23.7%	9.56%
Nc1ccccc1NC(=O)c1ccc(Cn2cnc3c(Nc4cccc(OC(F)(F)F)c4)nc(Cl)nc32)cc1	1.6%	46.6%	1.88%	31.2%	47.7%	62.4%	37.4%
Nc1ccccc1NC(=O)/C=C/c1ccc(Cn2cnc3c(N4CCOCC4)nc(Cl)nc32)cc1	17.8%	55.4%	19%	40.9%	1.24%	37.9%	25.7%
Nc1ccccc1NC(=O)/C=C/c1ccc(Cn2cnc3c(Nc4cccc(OC(F)(F)F)c4)nc(Cl)nc32)cc1	2.8%	5.23%	16.2%	37.6%	2.1%	66.7%	40.3%
Nc1ccccc1NC(=O)/C=C/c1ccc(Cn2cnc3c(Nc4ccccc4)nc(Cl)nc32)cc1	7.75%	30.9%	16.4%	41.9%	2.05%	28.7%	14.8%
Nc1ccccc1NC(=O)/C=C/c1ccc(Cn2cnc3c(Nc4cccc(Cl)c4)nc(Cl)nc32)cc1	12.9%	15.8%	35.8%	49.3%	7.11%	29.4%	23.6%
CC1CCN(c2nc(Cl)nc3c2ncn3Cc2ccc(/C=C/C(=O)Nc3ccccc3N)cc2)CC1	4.24%	26.9%	8.73%	32.2%	8.24%	10.8%	4.87%
COC(CCn1cnc2c(NCc3ccc(C(=O)Nc4ccccc4N)cc3)nc(Cl)nc21)OC	6.39%	11.9%	8.52%	34.2%	43.7%	51.2%	29.5%
Nc1ccccc1NC(=O)c1ccc(CNc2nc(Cl)nc3c2ncn3Cc2ccccc2)cc1	7.7%	11.4%	5.01%	5.32%	43.8%	46.4%	27.6%
CCCn1cnc2c(NCc3ccc(C(=O)Nc4ccccc4N)cc3)nc(Cl)nc21	28.5%	29.6%	12.4%	14.1%	31%	39.2%	11.4%
Nc1ccccc1NC(=O)/C=C/c1ccc(Cn2cnc3c(NCc4ccccc4)nc(Cl)nc32)cc1	2.85%	17.4%	11.5%	37.7%	4.62%	49.1%	22.5%
Nc1ccccc1NC(=O)/C=C/c1ccc(Cn2cnc3c(NC4CCCCC4)nc(Cl)nc32)cc1	3.34%	18.7%	3.83%	42.6%	8.09%	24.9%	28.2%
CCCCn1cnc2c(Nc3cccc(Cl)c3)nc(NCCOCc3ccc(/C=C/C(=O)Nc4ccccc4N)cc3)nc21	4.76%	10.8%	20.4%	30.4%	25.7%	51.1%	24.6%
